Several values for one entry are separate records, joined by “and”; a condition that tells them apart may be missing. Equal entries are not always repeated.
Assays:
Assay type in all cases: toxicity, cell-based
HEK-293T [1] = test: Multiplex assay against HEK293T; settings: human, 24 h, 10 µM, compound concentration 10 uM, replicate 2
How it was run: (§1)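 Compound was added to live cells that had been stained at seeding with Hoechst33342, BioTracker Green Microtubule Cytoskeleton Dye, MitoTracker Red and Annexin V Alexa Fluor 680, and imaging followed on a CQ1 microscope at 37°C and 5% CO2. CellPathfinder machine-learning gating divided cells into Hoechst high-intensity objects or normal cells, normal cells into healthy, pyknosed or fragmented nuclei, and pyknosed cells into mitotic or apoptotic. Tubulin, mitochondrial-mass and membrane-permeability phenotypes are per cents of healthy-nucleus cells.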

U2OS [2] = test: Multiplex assay against U2OS; settings: human, 10 µM, compound concentration 10 uM; how it was run: as §1
HEK-293T [3] = test: Incucyte cell viability with HEK293T; settings: human, 10 µM, compound concentration 10 uM; note: filed as whole numbers so only -1 and 0 and 1 occur
Fibroblast = test: Incucyte cell viability with human fibroblast; settings: 10 µM, compound concentration 10 uM; note: filed as whole numbers so only -1 and 0 and 1 occur
U2OS [4] = test: Incucyte cell viability with U2OS; settings: human, 10 µM, compound concentration 10 uM; note: filed as whole numbers so only -1 and 0 and 1 occur
[5] = 6 h, replicate number 1, timepoint 6 hours
[6] = 12 h, replicate number 1, timepoint 12 hours
[7] = 18 h, replicate number 1, timepoint 18 hours
[8] = 24 h, replicate number 1, timepoint 24 hours

## COc1cc(C)c(Sc2cnc(NC(=O)c3ccc(CNC(C)C(C)(C)C)cc3)s2)cc1C(=O)N1CCN(C(C)=O)CC1 (centres undefined)
HEK-293T [1]
  Population Apoptotic (%): 7% and 4%
  Population Fragmented Nuclei (%): 15% and 22%
  Population Healthy Nuclei (%): 81% and 74%
  Population Hoechst High Intensity Objects (%): 3%
  Population Membrane Permeable-Phenotype (%): 8% and 5%
  Population Mitochondria Different-Phenotype (%): 5% and 2%
  Population Mitotic Cells (%): 92% and 95%
  Population Normal (%): 96%
  Population Pyknosed Nuclei (%): 3% and 2%
  Total Cell Count: 2038 and 2847
U2OS [2]; 12 h, replicate 1
  Population Apoptotic (%): 33% and 44%
  Population Fragmented Nuclei (%): 6% and 2%
  Population Healthy Nuclei (%): 84%
  Population Hoechst High Intensity Objects (%): 3% and 4%
  Population Mitochondria Different-Phenotype (%): 12% and 33%
  Population Mitotic Cells (%): 66% and 55%
  Population Normal (%): 96% and 95%
  Population Pyknosed Nuclei (%): 8% and 6%
  Population Tubulin-Different-Phenotype (%): 32%
  Total Cell Count: 180 and 143
U2OS [2]; 12 h, replicate 2
  Population Apoptotic (%): 0%
  Population Fragmented Nuclei (%): 5%
  Population Healthy Nuclei (%): 90% and 89%
  Population Hoechst High Intensity Objects (%): 12% and 8%
  Population Mitochondria Different-Phenotype (%): 16% and 15%
  Population Mitotic Cells (%): 100%
  Population Normal (%): 87% and 91%
  Population Pyknosed Nuclei (%): 3% and 4%
  Population Tubulin-Different-Phenotype (%): 24% and 19%
  Total Cell Count: 98 and 130
U2OS [2]; 24 h, replicate 1
  Population Apoptotic (%): 78% and 28%
  Population Fragmented Nuclei (%): 2% and 4%
  Population Healthy Nuclei (%): 90% and 92%
  Population Hoechst High Intensity Objects (%): 1%
  Population Membrane Permeable-Phenotype (%): 7%
  Population Mitochondria Different-Phenotype (%): 14% and 24%
  Population Normal (%): 98%
  Population Pyknosed Nuclei (%): 6% and 3%
  Population Tubulin-Different-Phenotype (%): 18% and 34%
  Total Cell Count: 222 and 212
U2OS [2]; 24 h, replicate 2
  Population Apoptotic (%): 18% and 40%
  Population Fragmented Nuclei (%): 3% and 7%
  Population Healthy Nuclei (%): 80% and 89%
  Population Hoechst High Intensity Objects (%): 10% and 7%
  Population Membrane Permeable-Phenotype (%): 15% and 5%
  Population Mitochondria Different-Phenotype (%): 25% and 33%
  Population Mitotic Cells (%): 81% and 60%
  Population Normal (%): 89% and 92%
  Population Pyknosed Nuclei (%): 16%
  Population Tubulin-Different-Phenotype (%): 15% and 28%
  Total Cell Count: 108 and 162
HEK-293T [3]; [5]
  Growth Rate: 0
HEK-293T [3]; [6]
  Growth Rate: 0
HEK-293T [3]; [7]
  Growth Rate: 0
HEK-293T [3]; [8]
  Growth Rate: 0
Fibroblast; [5]
  Growth Rate: 0
Fibroblast; [6]
  Growth Rate: 0
Fibroblast; [7]
  Growth Rate: 0
Fibroblast; [8]
  Growth Rate: 0
U2OS [4]; 0 h, replicate number 1, timepoint 0 hours
  Growth Rate: 0
U2OS [4]; [5]
  Growth Rate: 0
U2OS [4]; [6]
  Growth Rate: 0
U2OS [4]; [7]
  Growth Rate: 0
U2OS [4]; [8]
  Growth Rate: 0

Source: ChEMBL document CHEMBL4689842, “EUbOPEN Chemogenomics Library wave 1” (2021)
